Laboratory results as given in ChEMBL document CHEMBL2375226, “Bivalent angiotensin II suppresses oxidative stress-induced hyper-responsiveness of angiotensin II receptor type I” (Eur J Med Chem, 2013).
Active and inactive are the calls of the source. No cut-off for these calls is given here.

What was measured:
[1] = system: HEK293; test: Stimulation of EGFP-tagged rat AT1 receptor expressed in HEK cells assessed as increase in degree of aggregation at 2.5 nM under non-oxidative condition by image correlation spectroscopic analysis; format: cell-based
In short: (§1)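 HEK cells expressing EGFP-tagged AT₁R were plated at 1.5 × 10⁵ cells per glass-bottom dish. Where stated, cells were pre-treated with H₂O₂ for 3 h. Cell surfaces were imaged before and after 5 nM monovalent Ang II (or a 5 nM total 1:1 mixture) or 2.5 nM bivalent peptide. Imaging used a 488 nm laser and a 60× oil objective. Image correlation spectroscopy gave mean fluorescence intensity, cluster density and degree of aggregation versus unstimulated baseline.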

[2] = system: HEK293; test: Stimulation of EGFP-tagged rat AT1 receptor expressed in HEK cells assessed as increase in degree of aggregation at 2.5 nM under H2O2-induced oxidative stress condition by image correlation spectroscopic analysis; format: cell-based; in short: as §1
[3] = system: HEK293; test: Stimulation of EGFP-tagged rat AT1 receptor expressed in HEK cells assessed as decrease in cluster density value at 2.5 nM under H2O2-induced oxidative stress condition by image correlation spectroscopic analysis; format: cell-based; in short: as §1
[4] = system: HEK293; test: Stimulation of EGFP-tagged rat AT1 receptor expressed in HEK cells assessed as change in cluster density value at 2.5 nM under non-oxidative condition by image correlation spectroscopic analysis relative to control; format: cell-based; in short: as §1
[5] = system: HEK293; test: Stimulation of EGFP-tagged rat AT1 receptor expressed in HEK cells assessed as increase in intracellular calcium level at 5 nM after 3 mins under H2O2-induced oxidative stress condition by fluorimetric assay
[6] = system: HEK293; test: Stimulation of EGFP-tagged rat AT1 receptor expressed in HEK cells assessed as increase in intracellular calcium level at 10 nM after 3 mins by fluorimetric assay
[7] = system: HEK293; test: Stimulation of EGFP-tagged rat AT1 receptor expressed in HEK cells assessed as increase in degree of aggregation at 5 nM under non-oxidative condition by image correlation spectroscopic analysis; format: cell-based; in short: as §1
[8] = system: HEK293; test: Stimulation of EGFP-tagged rat AT1 receptor expressed in HEK cells assessed as increase in degree of aggregation at 5 nM under H2O2-induced oxidative stress condition by image correlation spectroscopic analysis; format: cell-based; in short: as §1
[9] = system: HEK293; test: Stimulation of EGFP-tagged rat AT1 receptor expressed in HEK cells assessed as increase in cluster density value at 5 nM under H2O2-induced oxidative stress condition by image correlation spectroscopic analysis; format: cell-based; in short: as §1
[10] = system: HEK293; test: Stimulation of EGFP-tagged rat AT1 receptor expressed in HEK cells assessed as increase in cluster density value at 5 nM under non-oxidative condition by image correlation spectroscopic analysis relative to control; format: cell-based; in short: as §1
[11] = system: HEK293; test: Stimulation of EGFP-tagged rat AT1 receptor expressed in HEK cells assessed as increase in mean fluorescence intensity at 5 nM under non-oxidative condition by image correlation spectroscopic analysis relative to control; format: cell-based; in short: as §1
[12] = system: HEK293; test: Stimulation of EGFP-tagged rat AT1 receptor expressed in HEK cells assessed as increase in mean fluorescence intensity at 5 nM under H2O2-induced oxidative stress condition by image correlation spectroscopic analysis relative to control; format: cell-based; in short: as §1
[13] = system: HEK293; test: Stimulation of EGFP-tagged rat AT1 receptor expressed in HEK cells assessed as increase in intracellular calcium level at 5 nM after 3 mins under H2O2-induced oxidative stress condition by fluorimetric assay; format: cell-based
In short: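 Before the Indo1-AM [Ca²⁺]i assay, AT₁R-HEK cells were exposed to H₂O₂ for 3 h to impose oxidative stress. They were then stimulated with 5 nM peptide, based on Ang II equivalents. Ratiometric emission at 405/490 nm (ex 338 nm) was monitored for 3 min after ligand addition. Ca²⁺ was derived by Kd-based calibration against EGTA and ionomycin ratios.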

With `CC[C@H](C)[C@H](NC(=O)[C@H](Cc1ccc(O)cc1)NC(=O)[C@@H](NC(=O)[C@H](CCCNC(=N)N)NC(=O)[C@H](CC(=O)O)NC(=O)CCCCCNc1c(N[C@@H](CC(=O)O)C(=O)N[C@@H](CCCNC(=N)N)C(=O)N[C@H](C(=O)N[C@@H](Cc2ccc(O)cc2)C(=O)N[C@H](C(=O)N[C@@H](Cc2cnc[nH]2)C(=O)N2CCC[C@H]2C(=O)N[C@@H](Cc2ccccc2)C(=O)O)[C@@H](C)CC)C(C)C)c(=O)c1=O)C(C)C)C(=O)N[C@@H](Cc1cnc[nH]1)C(=O)N1CCC[C@H]1C(=O)N[C@@H](Cc1ccccc1)C(=O)O` the Activity [1] was “Active”, the Activity [2] was “Active” and the Activity [3] was “inactive”. The Activity [4] was “inactive” and the Activity [5] was “Active”.

With `CC[C@H](C)[C@H](NC(=O)[C@H](Cc1ccc(O)cc1)NC(=O)[C@@H](NC(=O)[C@H](CCCNC(=N)N)NC(=O)[C@H](CC(=O)O)NC(=O)CCCCCNc1c(OC)c(=O)c1=O)C(C)C)C(=O)N[C@@H](Cc1cnc[nH]1)C(=O)N1CCC[C@H]1C(=O)N[C@@H](Cc1ccccc1)C(=O)O` the Activity [6] was “Active”.

`CC[C@H](C)[C@H](NC(=O)[C@H](Cc1ccc(O)cc1)NC(=O)[C@@H](NC(=O)[C@H](CCCNC(=N)N)NC(=O)[C@@H](N)CC(=O)O)C(C)C)C(=O)N[C@@H](Cc1cnc[nH]1)C(=O)N1CCC[C@H]1C(=O)N[C@@H](Cc1ccccc1)C(=O)O` was tested, and the Activity [7] was “inactive”, the Activity [8] was “Active” and the Activity [9] was “Active”. For the same molecule, the Activity [10] was “Active”, the Activity [11] was “Active” and the Activity [12] was “Active”. For the same molecule, the Activity [13] was “Active”.
